According to ChEMBL document CHEMBL4373703 (J Med Chem, 2019):
Converted amounts (≈) assume the structure as drawn. The source made the active and inactive calls. The calls are words filed in the database; no cut-off is given here.

Legend:
[1] = Half-life in Wistar rat plasma at 2 mg/kg, iv or 10 mg/kg, po administered as suspension; type: ADME, organism-based
Mus musculus [2] = assay: Inhibition of B cell activation in C57BL/6 mouse at 1 mg/kg, po after 24 hr relative to control; type: functional
In short: (§1)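 Normal C57BL/6 mice received a single oral dose of 1 mg/kg and were tested in an in vivo B cell stimulation assay. Inhibition of B cell activation was read at 1 h and 24 h after dosing.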

Mus musculus [3] = assay: Inhibition of B cell activation in C57BL/6 mouse at 1 mg/kg, po after 0.25 hr relative to control; type: functional
Rattus norvegicus [4] = assay: Antiarthritic activity in Lewis rat model of collagen-induced arthritis assessed as reduction in ankle histopathological scores at 1 mg/kg, po administered via gavage once daily starting from day 6 to day 16 relative to control; parameters: scale not given: the % may be the effect or the level left
[5] = Tmax in Mongrel dog at 3 mg/kg, po administered as suspension; type: ADME, organism-based, Canis lupus familiaris; details: in vivo
[6] = Oral bioavailability in NMRI mouse at 3 mg/kg; type: ADME, organism-based; details: in vivo
[7] = biological target: T1, Tyrosine-protein kinase Tec (Homo sapiens, UniProt P42680); assay: Inhibition of N-terminal His6-tagged human TEC (174 to end aminoacids) expressed in baculovirus infected Sf21 cells at 1 uM; details: sf21, 1 µM
T1 sequence (P42680 whole entry): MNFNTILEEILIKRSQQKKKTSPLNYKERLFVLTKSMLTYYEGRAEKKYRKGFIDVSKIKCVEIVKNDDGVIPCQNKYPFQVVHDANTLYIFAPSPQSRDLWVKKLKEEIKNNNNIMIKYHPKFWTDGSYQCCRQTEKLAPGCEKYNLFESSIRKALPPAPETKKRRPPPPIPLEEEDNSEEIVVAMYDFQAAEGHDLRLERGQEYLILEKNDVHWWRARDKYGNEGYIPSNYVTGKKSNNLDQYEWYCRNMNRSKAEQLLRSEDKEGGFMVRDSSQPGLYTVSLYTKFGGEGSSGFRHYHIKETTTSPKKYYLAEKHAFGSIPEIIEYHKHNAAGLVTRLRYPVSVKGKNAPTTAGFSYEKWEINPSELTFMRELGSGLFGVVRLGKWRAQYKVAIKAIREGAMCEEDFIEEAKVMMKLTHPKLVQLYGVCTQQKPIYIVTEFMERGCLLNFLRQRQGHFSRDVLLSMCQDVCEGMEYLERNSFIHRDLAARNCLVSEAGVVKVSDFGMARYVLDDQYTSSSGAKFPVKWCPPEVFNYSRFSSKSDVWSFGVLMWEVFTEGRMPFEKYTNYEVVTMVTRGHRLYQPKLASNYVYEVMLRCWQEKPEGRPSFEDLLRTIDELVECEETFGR

Rattus norvegicus [8] = assay: Antiarthritic activity in Lewis rat model of collagen-induced arthritis assessed as reduction in ankle histopathological scores at 0.3 mg/kg, po administered via gavage once daily starting from day 6 to day 16 relative to control; parameters: scale not given: the % may be the effect or the level left
[9] = Tmax in NMRI mouse at 3 mg/kg, po administered as suspension; type: ADME, organism-based; details: in vivo
[10] = Apparent permeability across apical to basolateral side in human Caco2 cells at 1 uM incubated for 2 hrs by LC-MS/MS analysis; type: ADME, cell-based; details: Caco-2
[11] = Tmax in Wistar rat at 10 mg/kg, po administered as suspension; type: ADME, organism-based; details: in vivo
[12] = Kinetic solubility of the compound; type: physicochemical; details: read-out: Kinetic_solubility
Mus musculus [13] = assay: Antiarthritic activity in […] model of collagen-induced arthritis assessed as reduction in ankle swelling at 3 mg/kg, po administered via gavage once daily starting from day 6 to day 16 and measured from day 11 to day 17 by caliper method; type: functional, organism-based
In short: (§2)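 Female Lewis rats with semi-established type II collagen arthritis were dosed by oral gavage once daily on days 6–16 with vehicle (20% hydroxypropyl-beta-cyclodextrin in H2O), test agent (0.3–30 mg/kg) or methotrexate 0.1 mg/kg. Ankle thickness was measured daily by caliper, and animals were terminated on day 17. n = 10 per treatment group, 4 normal controls; ANOVA vs vehicle, P ≤ 0.05.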

[14] = Oral bioavailability in Wistar rat at 10 mg/kg; type: ADME, organism-based; details: in vivo
Mus musculus [15] = assay: Antiarthritic activity in […] model of collagen-induced arthritis assessed as reduction in ankle swelling at 10 mg/kg, po administered via gavage once daily starting from day 6 to day 16 and measured from day 11 to day 17 by caliper method; type: functional, organism-based; in short: as §2
Mus musculus [16] = assay: Inhibition of B cell activation in C57BL/6 mouse at 1 mg/kg, po after 1 hr relative to control; type: functional; in short: as §1
[17] = Stability of the compound in plasma (unknown origin) assessed as compound remaining at 4 hrs; type: ADME, cell-free; details: read-out: Stability
[18] = Cmax in C57BL/6 mouse at 1 mg/kg, po; type: ADME, organism-based; parameters: dose 1 mg/kg, route oral; details: in vivo
[19] = Half-life in Mongrel dog plasma at 1 mg/kg, iv or 3 mg/kg, po administered as suspension; type: ADME, organism-based, Canis lupus familiaris
Rattus norvegicus [20] = assay: Antiarthritic activity in Lewis rat model of collagen-induced arthritis assessed as reduction in ankle histopathological scores at 3 mg/kg, po administered via gavage once daily starting from day 6 to day 16 relative to control; parameters: scale not given: the % may be the effect or the level left
[21] = biological target: Voltage-gated inwardly rectifying potassium channel KCNH2 (Homo sapiens, UniProt Q12809); assay: Inhibition of human ERG expressed in HEK293 cells at -80 mV holding potential by […]; type: cell-based
Sequence of Voltage-gated inwardly rectifying potassium channel KCNH2 (Q12809 whole entry): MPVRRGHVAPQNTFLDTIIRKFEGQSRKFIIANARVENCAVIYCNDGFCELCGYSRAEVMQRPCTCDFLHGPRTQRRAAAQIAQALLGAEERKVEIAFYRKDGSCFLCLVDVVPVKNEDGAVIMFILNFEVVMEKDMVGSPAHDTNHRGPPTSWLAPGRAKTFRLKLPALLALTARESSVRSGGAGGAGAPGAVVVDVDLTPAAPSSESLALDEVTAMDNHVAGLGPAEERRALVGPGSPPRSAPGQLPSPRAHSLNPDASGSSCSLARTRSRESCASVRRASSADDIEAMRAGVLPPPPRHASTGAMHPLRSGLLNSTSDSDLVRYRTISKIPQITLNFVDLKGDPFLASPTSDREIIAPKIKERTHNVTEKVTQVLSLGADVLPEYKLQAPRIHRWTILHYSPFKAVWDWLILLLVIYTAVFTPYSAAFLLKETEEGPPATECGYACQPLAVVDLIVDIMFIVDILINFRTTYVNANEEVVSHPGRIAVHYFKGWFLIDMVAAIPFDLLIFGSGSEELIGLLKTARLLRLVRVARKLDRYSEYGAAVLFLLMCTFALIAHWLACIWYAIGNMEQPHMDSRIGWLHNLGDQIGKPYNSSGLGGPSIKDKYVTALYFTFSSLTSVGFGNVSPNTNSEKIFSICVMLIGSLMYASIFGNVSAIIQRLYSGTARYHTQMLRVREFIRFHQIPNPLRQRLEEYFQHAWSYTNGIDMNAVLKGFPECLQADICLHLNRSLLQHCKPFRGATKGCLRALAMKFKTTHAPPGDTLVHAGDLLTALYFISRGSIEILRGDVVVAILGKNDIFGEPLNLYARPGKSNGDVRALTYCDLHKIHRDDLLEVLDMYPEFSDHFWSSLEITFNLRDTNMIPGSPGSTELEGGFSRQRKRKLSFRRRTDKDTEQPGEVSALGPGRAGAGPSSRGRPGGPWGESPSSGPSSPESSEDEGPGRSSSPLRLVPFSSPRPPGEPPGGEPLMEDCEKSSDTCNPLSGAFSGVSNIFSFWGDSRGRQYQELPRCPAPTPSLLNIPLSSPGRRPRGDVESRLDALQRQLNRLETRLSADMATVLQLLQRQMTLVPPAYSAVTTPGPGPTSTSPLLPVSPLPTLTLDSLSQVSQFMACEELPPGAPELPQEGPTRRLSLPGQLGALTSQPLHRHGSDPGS

Rattus norvegicus [22] = assay: Antiarthritic activity in Lewis rat model of collagen-induced arthritis assessed as reduction in ankle histopathological scores at 30 mg/kg, po administered via gavage once daily starting from day 6 to day 16 relative to control; parameters: scale not given: the % may be the effect or the level left
[23] = Intrinsic clearance in human liver microsomes at 1 uM in presence of NADPH measured up to 30 mins by LC-MS/MS analysis; type: ADME, Microsome; details: read-out: CLH
Rattus norvegicus [24] = assay: Antiarthritic activity in Lewis rat model of collagen-induced arthritis assessed as reduction in ankle histopathological scores at 10 mg/kg, po administered via gavage once daily starting from day 6 to day 16 relative to control; parameters: scale not given: the % may be the effect or the level left
[25] = Half-life in NMRI mouse plasma at 1 mg/kg, iv or 3 mg/kg, po administered as suspension; type: ADME, organism-based
Mus musculus [26] = assay: Antiarthritic activity in […] model of collagen-induced arthritis assessed as reduction in ankle swelling at 30 mg/kg, po administered via gavage once daily starting from day 6 to day 16 and measured from day 10 to day 17 by caliper method; type: functional, organism-based; in short: as §2

Question: For `C=CC(=O)N1CCC(CNc2ncnc(N)c2-c2ccc(Oc3ccccc3)cc2)CC1` [EVOBRUTINIB], which half-life [1] is on record?
Answer: Its half-life is 1 h.

Question: What about the “inhibition (INH)” value (Mus musculus [2]) of the same compound?
Answer: The value was 25%.

Question: What about the “inhibition (INH)” value (Mus musculus [3]) of the same compound?
Answer: Its value is 17%.

Question: And the Activity (Rattus norvegicus [4])?
Answer: The Activity was 3%.

Question: What about the Tmax [5] of the same compound?
Answer: The Tmax was 0.25 to 1 h.

Question: What about the bioavailability [6] of the same compound?
Answer: The bioavailability was no more than 25%.

Question: And the “inhibition (INH)” value [7]?
Answer: Its value is “Active”.

Question: What about the Activity (Rattus norvegicus [8]) of the same compound?
Answer: The Activity was 1%.

Question: What about the Tmax [9] of the same compound?
Answer: The Tmax was 0.25 to 1 h.

Question: What about the Papp A→B at 2 h, 1 µM [10] of the same compound?
Answer: The Papp A→B at 2 h, 1 µM was 22 ×10⁻⁶ cm/s.

Question: And the Tmax [11]?
Answer: Its Tmax is 0.25 to 1 h.

Question: What about the solubility kinetic [12] of the same compound?
Answer: The solubility kinetic was 60 µM (≈ 25.8 µg/mL).

Question: And the Activity (Mus musculus [13])?
Answer: The Activity was “Active”.

Question: What about the bioavailability [14] of the same compound?
Answer: Its bioavailability is less than 5%.

Question: And the Activity (Mus musculus [15])?
Answer: Its Activity is “Active”.

Question: What about the “inhibition (INH)” value (Mus musculus [16]) of the same compound?
Answer: The value was 71%.

Question: What about the remaining at 4 h [17] of the same compound?
Answer: The remaining at 4 h was 81%.

Question: And the Cmax [18]?
Answer: Its Cmax is 52 nM.

Question: What about the half-life [19] of the same compound?
Answer: The half-life was 1 h.

Question: What about the Activity (Rattus norvegicus [20]) of the same compound?
Answer: The Activity was 42%.

Question: What about the Ki [21] of the same compound?
Answer: The Ki was 3.1 µM.

Question: What about the Activity (Rattus norvegicus [22]) of the same compound?
Answer: Its Activity is 94%.

Question: And the microsomal CLint at 1 µM [23]?
Answer: The microsomal CLint at 1 µM was 110 µL/min/mg.

Question: What about the Activity (Rattus norvegicus [24]) of the same compound?
Answer: The Activity was 63%.

Question: And the half-life [25]?
Answer: The half-life was 1 h.

Question: And the Activity (Mus musculus [26])?
Answer: The Activity was “Active”.
